The values that follow come from publication PMC2843942 (Journal of the American Chemical Society, 2010).

For test [1], the target named is GST-LSD1 (aa 171-852) (UniProt O60341). Kind of test: enzyme inhibition kinetics.
The target in test [2] is T1, GST-LSD1 (Homo sapiens, UniProt O60341). The test is described as follows: peroxidase-coupled assay. The class given is biochemical. As to conditions: for KI (inactivation): 185 nM GST-LSD1, 240 µM substrate, extrapolated to zero substrate, Kitz-Wilson; for k(inact): 185 nM GST-LSD1, Kitz-Wilson analysis; for time-dependent inactivation of LSD1: result in words.
The target of test [3] is T1, GST-LSD1. The test is described as follows: Amplex Red horseradish peroxidase coupled assay detecting H2O2. The class given is biochemical. Put shortly:
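Human GST-LSD1 (aa 171–852) from E. coli, at 25 nM, in 50 mM HEPES pH 7.5 with 0.1 mM Amplex Red and 0.76 µM horseradish peroxidase. Dimethyl-Lys-4 H3-21 substrate started 150 µL reactions, aerobic, at 25 °C. For inactivation, test compound and substrate (600 µM final) were added together. H2O2 was followed at 571 nm (ε 52,000 M−1 cm−1) from initial velocities.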

Test [4] deals with T1, GST-LSD1. The settings on record: cited from earlier work; for inactivation of LSD1: result in words.
Test [5] concerns the target GST-LSD1 (aa 171-852) (UniProt O60341). The test is described as follows: enzyme inactivation kinetics.
The target of test [6] is T1, GST-LSD1. The settings on record: 500 µM phenelzine, 30 min preincubation, 10 µM substrate.
The subject of test [7] is TSHalpha luciferase reporter in α-23 cells derived from GH3 cells. The settings on record: 10 µM phenelzine, 24 hours, with or without 0.1 µM T3.
Test [8] deals with methylation of Lys-4 of histone H3 in α-23 cells. As to conditions: 10 µM phenelzine, one hour, ChIP.
The mark [9] stands for this setting: 25 nM LSD1, 600 µM substrate, Amplex Red.

Read-outs that look alike come from different tables or passages of the source. Some results are limits rather than exact numbers.

“endo-cyclopropyl-Lys-4 H3-21 (7) (from UniProt P68431 2-22) (peptide)”: the inhibitory constant (Ki) (commonly the equilibrium dissociation constant of an inhibitor or competing ligand from its target) with GST-LSD1 (aa 171-852) [1] came out at 6110 nM.

With “cis-3-chloroallyl-Lys-4 H3-21 [compound 3]”, on GST-LSD1 [2], the “kinact/Ki(inact) fold difference from peptide 2” value was no more than 5 fold; the KI (inactivation) is 955 ± 150 nM; the “k(inact)” value is 0.545 ± 0.038 min⁻¹; the “time-dependent inactivation of LSD1” value was “time- and concentration-dependent inactivation”.

In the case of “dimethyl-Lys-4 H3-21 [reference compound]”, the kcat (commonly the number of substrate molecules converted per active site and unit of time at saturation) on GST-LSD1 [2] (GST-LSD1 with this substrate, 185 nM enzyme) was 0.075 ± 0.0017 s⁻¹; at GST-LSD1 [3] (GST-LSD1 with this substrate, 25 nM enzyme, Amplex Red) it was 0.0583 ± 0.0033 s⁻¹. In addition, the Km – broadly, the concentration of substrate that gives half-maximal velocity – on GST-LSD1 [2] (substrate of GST-LSD1, 185 nM enzyme, pH 7.5, 25 °C) is 21 ± 2 µM; at GST-LSD1 [3] (substrate of GST-LSD1, 25 nM enzyme, Amplex Red) it was 20 ± 3 µM.

Consider “exo-cyclopropyl-Lys-4 H3-21 [compound 6]”, for which, on GST-LSD1 [4], the “inactivation of LSD1” value is “did not inactivate LSD1”. The inhibitory constant (Ki) at GST-LSD1 [4] (reversible inhibitor, estimated, obtained previously) was 2700 ± 740 nM.

Regarding hydrazino-Lys-4 H3-21 [compound 18], at GST-LSD1 [2], the “time-dependent inactivation of LSD1” value is reported as “highly potent time-dependent inhibitor”. At GST-LSD1 [3], the “fold more efficient in inhibiting demethylation than propargylamine-H3 derivatives” value is given as “more than 20 fold”. Also, at GST-LSD1 [3] (setting [9]), the KI (inactivation) came out at 4.35 ± 0.86 nM and the “k(inact)” value is 0.247 ± 0.018 min⁻¹. Further, on GST-LSD1 [3] (versus N-methylpropargylamine peptide 2), the “fold more potent than 2 as LSD1 inactivator” value was “approximately 25 fold”.

For the compound “cis-3-chloroallyl-Lys-4 H3-21 (3) (from UniProt P68431 2-22) (peptide)”, in the test with GST-LSD1 (aa 171-852) [5], the Ki(inact) worked out at 955 nM.

As to “trans-3-chloroallyl-Lys-4 H3-21 (4) (from UniProt P68431 2-22) (peptide)”, the Ki(inact) with GST-LSD1 (aa 171-852) [5] worked out at 763 nM.

Turning to “trans-3-chloroallyl-Lys-4 H3-21 [compound 4]”, on GST-LSD1 [2], the KI (inactivation) is 763 ± 120 nM; the “k(inact)” value came to 0.128 ± 0.0087 min⁻¹; the “time-dependent inactivation of LSD1” value is “time- and concentration-dependent inactivation”.

Turning to `NNCCc1ccccc1` [phenelzine, phenethylhydrazine], the “k(inact)” value at GST-LSD1 [2] stood at 0.955 ± 0.085 min⁻¹. Moreover, the “demethylation of H3-21 dimethyl-Lys substrate peptide by treated LSD1” value at GST-LSD1 [6] is “unable to induce loss of a methyl group”. Besides, the “luciferase activity of TSHalpha reporter” value in test [7] is “increases luciferase activity both in the absence and presence of T3”. Moreover, in test [8], the “mono and dimethylation of Lys-4 H3 at TSHalpha reporter region” value is “enhanced”; the “trimethylation level of Lys-4 H3 at TSHalpha reporter region” value was “unaffected”.

With `C#CCN(C)Cc1ccccc1` [pargyline, reference compound], on GST-LSD1 [4], the “inactivation of LSD1” value is recorded as “failed in subsequent studies to appreciably inactivate LSD1”.

As for “endo-dimethylcyclopropyl-Lys-4 H3-21 (8) (from UniProt P68431 2-22) (peptide)”, the inhibition constant Ki with GST-LSD1 (aa 171-852) [1] was 24200 nM.

Consider propargyl-Lys-4 H3-21 [compound 1], for which, at GST-LSD1 [4] (obtained previously), the KI (inactivation) is 775 ± 160 nM and the “k(inact)” value is 0.304 ± 0.033 min⁻¹.

Turning to “hydrazino-Lys-4 H3-21 (18) (from UniProt P68431 2-22) (peptide)”, the Ki(inact) in the test with GST-LSD1 (aa 171-852) [5] was 4.35 nM.
